In ChEMBL document CHEMBL1133975, “Isoxazolyl, oxazolyl, and thiazolylpropionic acid derivatives as potent alpha(4)beta(1) integrin antagonists” (Bioorg Med Chem Lett, 2001):

Assays:
Integrin alpha-4/beta-1 [1] = molecular target: T1, Integrin alpha-4/beta-1 (Homo sapiens, UniProt P05556+P13612); assay: Inhibition of Alpha4-beta1 integrin in Jurkat cells (Not active); assay type: cell-based
Summary of the method: (§1)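 Calcein-labelled Jurkat cells were allowed to bind human recombinant sVCAM-1 in the presence of serial dilutions of compound, giving IC50. Values are means ± standard error of the number of independent experiments.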

Integrin alpha-4/beta-1 [2] = molecular target: T1, Integrin alpha-4/beta-1; assay: Inhibition of VCAM binding to Alpha4-beta1 integrin of human eosinophil cell; assay type: protein-complex assay
Integrin alpha-4/beta-1 [3] = molecular target: T1, Integrin alpha-4/beta-1; assay: Inhibition of Alpha4-beta1 integrin in Jurkat cells; assay type: cell-based; summary of the method: as §1
Integrin alpha-4/beta-1 [4] = molecular target: T1, Integrin alpha-4/beta-1; assay: Inhibition of human recombinant sVCAM-1 binding to alpha4-beta1 integrin (VLA-4) in ELISA; assay type: protein-complex assay

T1 sequence (P05556 whole entry): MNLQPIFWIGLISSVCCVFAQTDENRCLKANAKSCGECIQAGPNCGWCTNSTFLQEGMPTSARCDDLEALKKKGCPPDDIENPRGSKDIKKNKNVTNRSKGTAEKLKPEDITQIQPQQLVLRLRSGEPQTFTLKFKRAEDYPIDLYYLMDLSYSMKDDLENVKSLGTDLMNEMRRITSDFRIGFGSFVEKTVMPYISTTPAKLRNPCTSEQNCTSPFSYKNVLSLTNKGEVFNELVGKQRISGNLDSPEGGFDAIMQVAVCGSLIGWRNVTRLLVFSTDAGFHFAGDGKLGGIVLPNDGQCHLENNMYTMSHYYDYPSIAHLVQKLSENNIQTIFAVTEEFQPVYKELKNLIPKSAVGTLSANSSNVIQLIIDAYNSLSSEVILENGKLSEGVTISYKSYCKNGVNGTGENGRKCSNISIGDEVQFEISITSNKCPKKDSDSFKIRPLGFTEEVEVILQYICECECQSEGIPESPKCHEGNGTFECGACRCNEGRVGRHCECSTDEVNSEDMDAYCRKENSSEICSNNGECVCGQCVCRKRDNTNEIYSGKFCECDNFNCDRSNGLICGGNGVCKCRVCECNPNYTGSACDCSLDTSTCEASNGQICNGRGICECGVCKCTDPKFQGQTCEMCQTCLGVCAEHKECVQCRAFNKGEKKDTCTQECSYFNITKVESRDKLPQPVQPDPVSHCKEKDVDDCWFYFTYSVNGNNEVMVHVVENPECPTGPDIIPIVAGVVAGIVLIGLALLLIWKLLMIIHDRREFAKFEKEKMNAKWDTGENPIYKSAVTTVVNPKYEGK
T1 sequence (P13612 whole entry): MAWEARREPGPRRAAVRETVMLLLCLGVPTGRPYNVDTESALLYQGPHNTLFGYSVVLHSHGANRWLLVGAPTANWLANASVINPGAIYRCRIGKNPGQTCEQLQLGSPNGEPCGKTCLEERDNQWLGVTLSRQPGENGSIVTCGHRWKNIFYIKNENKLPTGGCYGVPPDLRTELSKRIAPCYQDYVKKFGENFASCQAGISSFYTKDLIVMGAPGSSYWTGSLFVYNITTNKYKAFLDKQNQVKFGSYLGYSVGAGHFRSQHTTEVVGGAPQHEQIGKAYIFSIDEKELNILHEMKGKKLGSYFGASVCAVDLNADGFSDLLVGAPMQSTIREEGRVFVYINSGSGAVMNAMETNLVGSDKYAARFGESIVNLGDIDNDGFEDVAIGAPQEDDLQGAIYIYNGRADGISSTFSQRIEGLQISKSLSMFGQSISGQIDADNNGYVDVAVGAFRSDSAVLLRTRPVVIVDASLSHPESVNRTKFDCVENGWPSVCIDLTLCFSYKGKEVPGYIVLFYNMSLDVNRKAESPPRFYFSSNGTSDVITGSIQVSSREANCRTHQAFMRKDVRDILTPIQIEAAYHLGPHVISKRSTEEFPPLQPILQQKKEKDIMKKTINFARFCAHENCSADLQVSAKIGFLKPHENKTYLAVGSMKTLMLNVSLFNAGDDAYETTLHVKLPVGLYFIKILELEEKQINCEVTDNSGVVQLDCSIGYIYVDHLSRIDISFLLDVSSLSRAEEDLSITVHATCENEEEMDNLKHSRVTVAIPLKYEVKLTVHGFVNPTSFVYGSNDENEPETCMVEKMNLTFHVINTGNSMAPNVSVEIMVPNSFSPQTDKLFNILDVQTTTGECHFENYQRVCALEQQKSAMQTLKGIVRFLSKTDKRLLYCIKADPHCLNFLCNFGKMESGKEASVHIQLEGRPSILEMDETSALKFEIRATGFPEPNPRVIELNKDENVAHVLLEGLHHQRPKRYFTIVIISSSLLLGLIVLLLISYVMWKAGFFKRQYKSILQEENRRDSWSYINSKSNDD

SMILES | IC50 (Integrin alpha-4/beta-1 [1]) | IC50 (Integrin alpha-4/beta-1 [2]) | IC50 (Integrin alpha-4/beta-1 [3]) | IC50 (Integrin alpha-4/beta-1 [4])
Cc1ccccc1NC(=O)Nc1ccc(CC(=O)N[C@@H](CC(C)C)C2=NOC(CCC(=O)O)C2)cc1 (stereo partly drawn) | – | 495 nM | 88 nM | –
Cc1ccccc1NC(=O)Nc1ccc(CC(=O)N[C@@H](CC(C)C)c2ncc(CCC(=O)O)o2)cc1 | – | 171 nM | 45 nM | –
COc1cc(CC(=O)N[C@@H](CC(C)C)c2cc(CCC(=O)O)on2)ccc1NC(=O)Nc1ccccc1C | – | 1 nM | 0.69 nM | –
Cc1ccccc1NC(=O)Nc1ccc(CC(=O)N[C@@H](CC(C)C)c2ncc(CCC(N)=O)s2)cc1 | – | – | – | Not Active
Cc1ccccc1NC(=O)Nc1ccc(CC(=O)N[C@@H](CC(C)C)C2=NOC(CCC(=O)O)(CCC(=O)O)C2)cc1 | – | 347 nM | 67 nM | –

The remaining lines, values ahead:

IC50 (Integrin alpha-4/beta-1 [1]) | IC50 (Integrin alpha-4/beta-1 [2]) | IC50 (Integrin alpha-4/beta-1 [3]) | IC50 (Integrin alpha-4/beta-1 [4]) | SMILES
Not Active | – | – | – | Cc1ccccc1NC(=O)Nc1ccc(CC(=O)N[C@@H](CC(C)C)c2cc(-c3cccc(C(=O)O)c3)on2)cc1
– | 143 nM | 27 nM | – | Cc1ccccc1NC(=O)Nc1ccc(CC(=O)N[C@@H](CC(C)C)c2cc(CCC(=O)O)on2)cc1
– | 180 nM | 16 nM | – | Cc1ccccc1NC(=O)Nc1ccc(CC(=O)N[C@@H](CC(C)C)c2ncc(CCC(=O)O)s2)cc1
– | – | 2400 nM | – | Cc1ccccc1NC(=O)Nc1ccc(CC(=O)N[C@@H](CC(C)C)c2ncc(CC(=O)O)s2)cc1
– | – | 2040 nM | – | Cc1ccccc1NC(=O)Nc1ccc(CC(=O)N[C@@H](CC(C)C)c2nc(CCC(=O)O)cs2)cc1
– | – | 1800 nM | – | Cc1ccccc1NC(=O)Nc1ccc(CC(=O)N[C@@H](CC(C)C)c2cc(CCCC(=O)O)on2)cc1
Not Active | – | – | – | Cc1ccccc1NC(=O)Nc1ccc(CC(=O)N[C@@H](CC(C)C)c2cc(-c3ccccc3C(=O)O)on2)cc1
